Assay results: paper PMC9435035 (ACS Omega, 2022)

What was measured:
α-glucosidase = α-glucosidase (Saccharomyces cerevisiae, UniProt P53341); experiment: α-glucosidase inhibitory activity; format: biochemical; conditions: read-out: glucosidase inhibition IC50 ± SEM; mean ± SEM
Balb/C mice = experiment: acute toxicity study in mice; format: in vivo; conditions: for mortality: maximum oral dose of 2000 mg/kg (b.w.); for toxic effects (diarrhea, convulsions, lethargy, sleeping, salivation, tremor): oral up to 2000 mg/kg, observed daily for 2 weeks
Outline: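 Two-phase modified Lorke protocol in Balb/C mice (20–25 g), four per group. Phase 1: control given Tween-80 (2%); other groups received oral test compound at 100, 500 or 1000 mg/kg. Phase 2: oral doses of 1250, 1500 and 2000 mg/kg. Animals observed for the first 24 h, then daily for 2 weeks for diarrhea, convulsions, lethargy, sleeping, salivation and tremors, with mortality monitored.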

[1] = test system: overnight fasted normal rats; experiment: oral glucose tolerance test; format: in vivo, Wistar albino rats; conditions: OGTT, glucose 3 g/kg oral
[2] = test system: streptozotocin-induced diabetic Wistar rats; experiment: antidiabetic activity: blood glucose in STZ-induced diabetes; format: in vivo, Wistar albino rats
Outline: (§1)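 Male Wistar albino rats (170–200 g, 8–10 weeks), fasted overnight, given STZ 50 mg/kg i.p. in 0.1 M citrate buffer, then 10% glucose for 3 days. Tail-vein glucose by glucometer at 72 h; >250 mg/dL counted as diabetic. Body weight and blood glucose on days 1, 7, 14, 21 and 28. Means ± SEM, one-way ANOVA with Dunnett's test.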

[3] = body weight of STZ-induced diabetic rats; format: in vivo, Wistar albino rats; conditions: for body weight, day 1: day 1, in g (unit assumed); for body weight, day 7: day 7, in g (unit assumed); for body weight, day 14: day 14, in g (unit assumed); for body weight, day 21: day 21, in g (unit assumed); for body weight, day 28: day 28, in g (unit assumed)
Outline: as §1

[4] = test system: streptozotocin-induced diabetic Wistar rats; experiment: lipid profile in streptozotocin-induced diabetes; format: in vivo, Wistar albino rats; conditions: STZ-diabetic rats
Outline: (§2)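 STZ-diabetic Wistar rats (n = 8 per group) received test compound at 10 or 20 mg/kg p.o., or glibenclamide 500 μg/kg p.o., once daily for 28 days; controls received vehicle. On day 28, rats were anesthetised with pentobarbital sodium (35 mg/kg) and blood was drawn by cardiac puncture. Serum ALP, SGPT, SGOT, LDL, HDL, TG, total cholesterol, creatinine and insulin were measured. Means ± SEM, one-way ANOVA with Dunnett's test.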

[5] = test system: streptozotocin-induced diabetic Wistar rats; experiment: serum profile; format: in vivo, Wistar albino rats; conditions: STZ-diabetic rats; for (ALP) IU / (SGOT) IU / (SGPT) IU: serum
Outline: as §2

[6] = 10 mg/kg p.o. once daily, day 28, 10 mg/kg
[7] = 20 mg/kg p.o. once daily, day 28, 20 mg/kg

α-glucosidase, sequence (P53341 whole entry): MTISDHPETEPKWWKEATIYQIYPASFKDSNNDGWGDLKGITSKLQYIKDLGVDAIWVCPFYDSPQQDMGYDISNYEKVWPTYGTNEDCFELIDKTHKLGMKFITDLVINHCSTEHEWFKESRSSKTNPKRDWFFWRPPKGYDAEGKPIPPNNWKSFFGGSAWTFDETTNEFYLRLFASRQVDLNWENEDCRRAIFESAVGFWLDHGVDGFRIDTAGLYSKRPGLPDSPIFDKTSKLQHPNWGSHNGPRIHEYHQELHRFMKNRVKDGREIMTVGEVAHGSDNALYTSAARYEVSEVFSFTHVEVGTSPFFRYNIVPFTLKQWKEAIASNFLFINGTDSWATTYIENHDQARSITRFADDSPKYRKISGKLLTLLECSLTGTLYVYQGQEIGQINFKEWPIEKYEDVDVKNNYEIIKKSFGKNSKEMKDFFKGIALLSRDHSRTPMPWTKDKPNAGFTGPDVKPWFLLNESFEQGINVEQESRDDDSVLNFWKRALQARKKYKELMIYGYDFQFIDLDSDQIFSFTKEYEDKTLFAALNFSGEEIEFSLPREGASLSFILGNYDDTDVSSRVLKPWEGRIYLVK

Substance: 2-(4-(Benzyloxy)-3-methoxyphenyl)-4-(p-tolyl)-2,3-dihydrobenzo[b][1,5]thiazepine [12B]
- IC50 (α-glucosidase): 3.79 ± 0.22 µM
- mortality (Balb/C mice): no mortality
- toxic effects (diarrhea, convulsions, lethargy, sleeping, salivation, tremor) (Balb/C mice): no toxic effects
- blood glucose level, 0 min ([1]; dose 10 mg/kg): 101.67 ± 4.55 mg/dL
- blood glucose level, 30 min ([1]; dose 10 mg/kg): 121.63 ± 4.56 mg/dL
- blood glucose level, 60 min ([1]; dose 10 mg/kg): 122.02 ± 4.66 mg/dL
- blood glucose level, 90 min ([1]; dose 10 mg/kg): 115.31 ± 4.61 mg/dL
- blood glucose level, 120 min ([1]; dose 10 mg/kg): 114.19 ± 4.61 mg/dL
- blood glucose level, 0 min ([1]; dose 20 mg/kg): 105.59 ± 4.61 mg/dL
- blood glucose level, 30 min ([1]; dose 20 mg/kg): 117.38 ± 4.01 mg/dL
- blood glucose level, 60 min ([1]; dose 20 mg/kg): 117.61 ± 4.60 mg/dL
- blood glucose level, 90 min ([1]; dose 20 mg/kg): 110.71 ± 4.91 mg/dL
- blood glucose level, 120 min ([1]; dose 20 mg/kg): 111.21 ± 4.31 mg/dL
- blood glucose level, day 1 ([2]; 10 mg/kg p.o. once daily): 371.67 ± 4.66 mg/dL
- blood glucose level, day 7 ([2]; 10 mg/kg p.o. once daily): 301.41 ± 4.56 mg/dL
- blood glucose level, day 14 ([2]; 10 mg/kg p.o. once daily): 209.60 ± 4.22 mg/dL
- blood glucose level, day 21 ([2]; 10 mg/kg p.o. once daily): 152.56 ± 4.71 mg/dL
- blood glucose level, day 28 [2, 6]: 138.92 ± 4.67 mg/dL
- blood glucose level, day 1 ([2]; 20 mg/kg p.o. once daily): 369.56 ± 4.56 mg/dL
- blood glucose level, day 7 ([2]; 20 mg/kg p.o. once daily): 237.11 ± 4.39 mg/dL
- blood glucose level, day 14 ([2]; 20 mg/kg p.o. once daily): 167.49 ± 5.02 mg/dL
- blood glucose level, day 21 ([2]; 20 mg/kg p.o. once daily): 131.69 ± 4.77 mg/dL
- blood glucose level, day 28 [2, 7]: 114.74 ± 5.09 mg/dL
- body weight, day 1 ([3]; 10 mg/kg): 187.5 ± 4.39
- body weight, day 7 ([3]; 10 mg/kg): 185.1 ± 4.71
- body weight, day 14 ([3]; 10 mg/kg): 184.5 ± 4.06
- body weight, day 21 ([3]; 10 mg/kg): 187.0 ± 4.39
- body weight, day 28 ([3]; 10 mg/kg): 173.9 ± 4.28
- body weight, day 1 ([3]; 20 mg/kg): 189.7 ± 4.08
- body weight, day 7 ([3]; 20 mg/kg): 184.7 ± 4.66
- body weight, day 14 ([3]; 20 mg/kg): 187.1 ± 4.11
- body weight, day 21 ([3]; 20 mg/kg): 189.3 ± 4.60
- body weight, day 28 ([3]; 20 mg/kg): 175.3 ± 5.01
- HDL ([4]; 10 mg/kg for 28 days): 45.91 ± 2.70 mg/dL
- TG ([4]; 10 mg/kg for 28 days): 149.81 ± 4.60 mg/dL
- LDL ([4]; 10 mg/kg for 28 days, 10 mg/kg): 134.89 ± 4.33 mg/dL
- total CH ([4]; 10 mg/kg for 28 days, 10 mg/kg): 152.11 ± 4.11 mg/dL
- HDL ([4]; 20 mg/kg for 28 days): 53.24 ± 2.08 mg/dL
- TG ([4]; 20 mg/kg for 28 days): 117.97 ± 4.01 mg/dL
- LDL ([4]; 20 mg/kg for 28 days, 20 mg/kg): 113.71 ± 4.16 mg/dL
- total CH ([4]; 20 mg/kg for 28 days, 20 mg/kg): 136.03 ± 4.39 mg/dL
- insulin level ([5]; 10 mg/kg for 28 days): 0.651 ± 0.34 ng/mL
- serum creatinine ([5]; 10 mg/kg for 28 days): 0.90 ± 0.30 mg/dL
- (ALP) IU ([5]; 10 mg/kg for 28 days): 215.19 ± 4.10 IU
- (SGOT) IU ([5]; 10 mg/kg for 28 days): 26.01 ± 2.01 IU
- (SGPT) IU ([5]; 10 mg/kg for 28 days): 26.53 ± 2.38 IU
- insulin level ([5]; 20 mg/kg for 28 days): 0.660 ± 0.30 ng/mL
- serum creatinine ([5]; 20 mg/kg for 28 days): 0.80 ± 0.38 mg/dL
- (ALP) IU ([5]; 20 mg/kg for 28 days): 205.93 ± 4.67 IU
- (SGOT) IU ([5]; 20 mg/kg for 28 days): 22.91 ± 2.87 IU
- (SGPT) IU ([5]; 20 mg/kg for 28 days): 23.35 ± 2.54 IU

Substance: 2-(4-Fluorophenyl)-4-(p-tolyl)-2,3-dihydrobenzo[b][1,5]thiazepine [13B]
- IC50 (α-glucosidase): 3.28 ± 0.19 µM
- mortality (Balb/C mice): no mortality
- toxic effects (diarrhea, convulsions, lethargy, sleeping, salivation, tremor) (Balb/C mice): no toxic effects
- blood glucose level, 0 min ([1]; dose 10 mg/kg): 104.80 ± 4.97 mg/dL
- blood glucose level, 30 min ([1]; dose 10 mg/kg): 120.04 ± 5.04 mg/dL
- blood glucose level, 60 min ([1]; dose 10 mg/kg): 118.31 ± 4.65 mg/dL
- blood glucose level, 90 min ([1]; dose 10 mg/kg): 109.81 ± 4.56 mg/dL
- blood glucose level, 120 min ([1]; dose 10 mg/kg): 113.93 ± 4.67 mg/dL
- blood glucose level, 0 min ([1]; dose 20 mg/kg): 103.79 ± 5.12 mg/dL
- blood glucose level, 30 min ([1]; dose 20 mg/kg): 116.81 ± 4.31 mg/dL
- blood glucose level, 60 min ([1]; dose 20 mg/kg): 114.98 ± 4.34 mg/dL
- blood glucose level, 90 min ([1]; dose 20 mg/kg): 110.21 ± 3.91 mg/dL
- blood glucose level, 120 min ([1]; dose 20 mg/kg): 110.04 ± 4.81 mg/dL
- blood glucose level, day 1 ([2]; 10 mg/kg p.o. once daily): 370.81 ± 4.79 mg/dL
- blood glucose level, day 7 ([2]; 10 mg/kg p.o. once daily): 289.89 ± 4.33 mg/dL
- blood glucose level, day 14 ([2]; 10 mg/kg p.o. once daily): 200.33 ± 4.57 mg/dL
- blood glucose level, day 21 ([2]; 10 mg/kg p.o. once daily): 149.30 ± 4.56 mg/dL
- blood glucose level, day 28 [2, 6]: 132.98 ± 4.33 mg/dL
- blood glucose level, day 1 ([2]; 20 mg/kg p.o. once daily): 375.31 ± 5.01 mg/dL
- blood glucose level, day 7 ([2]; 20 mg/kg p.o. once daily): 230.71 ± 4.88 mg/dL
- blood glucose level, day 14 ([2]; 20 mg/kg p.o. once daily): 163.68 ± 4.37 mg/dL
- blood glucose level, day 21 ([2]; 20 mg/kg p.o. once daily): 120.72 ± 4.11 mg/dL
- blood glucose level, day 28 [2, 7]: 108.42 ± 3.98 mg/dL
- body weight, day 1 ([3]; 10 mg/kg): 186.6 ± 4.70
- body weight, day 7 ([3]; 10 mg/kg): 183.4 ± 4.15
- body weight, day 14 ([3]; 10 mg/kg): 186.3 ± 4.22
- body weight, day 21 ([3]; 10 mg/kg): 180.1 ± 4.12
- body weight, day 28 ([3]; 10 mg/kg): 177.3 ± 4.40
- body weight, day 1 ([3]; 20 mg/kg): 193.6 ± 4.21
- body weight, day 7 ([3]; 20 mg/kg): 187.2 ± 4.81
- body weight, day 14 ([3]; 20 mg/kg): 191.1 ± 4.14
- body weight, day 21 ([3]; 20 mg/kg): 187.8 ± 3.99
- body weight, day 28 ([3]; 20 mg/kg): 185.7 ± 4.79
- HDL ([4]; 10 mg/kg for 28 days): 46.29 ± 2.01 mg/dL
- LDL ([4]; 10 mg/kg for 28 days): 127.81 ± 4.39 mg/dL
- TG ([4]; 10 mg/kg for 28 days): 142.93 ± 4.21 mg/dL
- total CH ([4]; 10 mg/kg for 28 days): 148.67 ± 4.11 mg/dL
- HDL ([4]; 20 mg/kg for 28 days): 56.08 ± 2.63 mg/dL
- LDL ([4]; 20 mg/kg for 28 days): 108.91 ± 4.11 mg/dL
- TG ([4]; 20 mg/kg for 28 days): 114.81 ± 4.41 mg/dL
- total CH ([4]; 20 mg/kg for 28 days): 134.21 ± 4.77 mg/dL
- insulin level ([5]; 10 mg/kg for 28 days): 0.696 ± 0.29 ng/mL
- serum creatinine ([5]; 10 mg/kg for 28 days): 0.76 ± 0.39 mg/dL
- (ALP) IU ([5]; 10 mg/kg for 28 days): 208.96 ± 4.22 IU
- (SGOT) IU ([5]; 10 mg/kg for 28 days): 25.41 ± 2.18 IU
- (SGPT) IU ([5]; 10 mg/kg for 28 days): 24.76 ± 2.81 IU
- insulin level ([5]; 20 mg/kg for 28 days): 0.705 ± 0.31 ng/mL
- serum creatinine ([5]; 20 mg/kg for 28 days): 0.70 ± 0.33 mg/dL
- (ALP) IU ([5]; 20 mg/kg for 28 days): 201.80 ± 4.71 IU
- (SGOT) IU ([5]; 20 mg/kg for 28 days): 22.09 ± 2.21 IU
- (SGPT) IU ([5]; 20 mg/kg for 28 days): 22.03 ± 2.78 IU
